Reference: ChEMBL document CHEMBL3853298, “Total synthesis and in vitro bioevaluation of clavaminols A, C, H & deacetyl clavaminol H as potential chemotherapeutic and antibiofilm agents” (Eur J Med Chem, 2016)
Values after ≈ are worked out from the molar mass of the structure shown.

Legend:
Type in all cases: functional
Staphylococcus aureus [1] = assay: Bactericidal activity against Staphylococcus aureus MLS16 MTCC 2940 after 24 hrs; settings: MLS16 MTCC 2940, 24 h
In short: (§1)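 Broth macrodilution in Mueller Hinton broth, compound serially diluted from 150 down to 0. Overnight bacterial culture added to a final 1.5 × 10^8 CFU/mL (0.5 McFarland), 24 h at 37 °C. Suspension then subcultured onto Mueller Hinton agar for 24 h at 37 °C. MBC is the lowest concentration killing the strain. Duplicates.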

Micrococcus luteus [2] = assay: Bactericidal activity against Micrococcus luteus MTCC 2470 after 24 hrs; settings: MTCC 2470, 24 h; in short: as §1
Raoultella planticola [3] = assay: Bactericidal activity against Klebsiella planticola MTCC 530 after 24 hrs; settings: MTCC 530, 24 h; in short: as §1
Escherichia coli [4] = assay: Bactericidal activity against Escherichia coli MTCC 739 after 24 hrs; settings: MTCC 739, 24 h; in short: as §1
Pseudomonas aeruginosa [5] = assay: Bactericidal activity against Pseudomonas aeruginosa MTCC 2453 after 24 hrs; settings: MTCC 2453, 24 h; in short: as §1
Candida albicans [6] = assay: Fungicidal activity against Candida albicans MTCC 183 after 24 hrs; settings: MTCC 183, 24 h
In short: (§2)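 Candida grown overnight in Mueller Hinton broth. Compound serially diluted in the same broth from 150 to 0 and inoculated to a final 1.5 × 10^8 CFU/mL (0.5 McFarland), then 24 h at 37 °C. Tube contents plated onto Mueller Hinton agar for 24 h at 37 °C. MFC is the lowest concentration killing the yeast. Duplicates.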

Candida albicans [7] = assay: Fungicidal activity against Candida albicans MTCC 227 after 24 hrs; settings: MTCC 227, 24 h; in short: as §2
Candida albicans [8] = assay: Fungicidal activity against Candida albicans MTCC 854 after 24 hrs; settings: MTCC 854, 24 h; in short: as §2
Candida albicans [9] = assay: Fungicidal activity against Candida albicans MTCC 1637 after 24 hrs; settings: MTCC 1637, 24 h; in short: as §2
Candida albicans [10] = assay: Fungicidal activity against Candida albicans MTCC 3017 after 24 hrs; settings: MTCC 3017, 24 h; in short: as §2
Candida albicans [11] = assay: Fungicidal activity against Candida albicans MTCC 3018 after 24 hrs; settings: MTCC 3018, 24 h; in short: as §2
Candida albicans [12] = assay: Fungicidal activity against Candida albicans MTCC 3958 after 24 hrs; settings: MTCC 3958, 24 h; in short: as §2
Candida albicans [13] = assay: Fungicidal activity against Candida albicans MTCC 4748 after 24 hrs; settings: MTCC 4748, 24 h; in short: as §2
Candida albicans [14] = assay: Fungicidal activity against Candida albicans MTCC 7315 after 24 hrs; settings: MTCC 7315, 24 h; in short: as §2
Candida parapsilosis = assay: Fungicidal activity against Candida parapsilosis MTCC 1744 after 24 hrs; settings: Lodderomyces parapsilosis, MTCC 1744, 24 h
In short: (§3)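 Broth dilution in Mueller Hinton broth with serial compound concentrations from […]. Overnight Candida cultures added to a final 1.5 × 10^8 CFU/mL (0.5 McFarland). Incubated 24 h at 37 °C, then 10 µL of each tube plated on Mueller Hinton agar for 24 h at 37 °C. MFC taken as the lowest concentration that kills the strain. Run in duplicate.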

[Candida] aaseri = Fungicidal activity against Candida aaseri MTCC 1962 after 24 hrs; settings: Yamadazyma aaseri, MTCC 1962, 24 h; in short: as §2
Nakaseomyces glabratus = assay: Fungicidal activity against Candida glabrata MTCC 3019 after 24 hrs; settings: MTCC 3019, 24 h; in short: as §2
Pichia kudriavzevii = assay: Fungicidal activity against Candida krusei MTCC 3020 after 24 hrs; settings: MTCC 3020, 24 h; in short: as §3
Pichia sporocuriosa = assay: Fungicidal activity against Issatchenkia hanoiensis MTCC 4755 after 24 hrs; settings: MTCC 4755, 24 h; in short: as §3
Staphylococcus aureus [15] = assay: Antibiofilm activity against Staphylococcus aureus MTCC 96 incubated for 24 hrs under static condition by crystal violet staining-based assay
In short: (§4)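 Strains grown overnight in tryptone soy broth with 0.5% glucose. Compound (250 to 0) mixed with inoculum at 5 × 10^5 CFU/mL in polystyrene microtiter plates. Non-adherent cells washed off with PBS; wells stained with 0.1% crystal violet, dye solubilised in 95% ethanol, absorbance read at 540 nm. IC50 for 50% biofilm inhibition taken from dose-response curves. Triplicates, mean ± S.D.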

Bacillus subtilis = assay: Antibiofilm activity against Bacillus subtilis MTCC 121 incubated for 24 hrs under static condition by crystal violet staining-based assay; in short: as §4
Staphylococcus aureus [16] = assay: Antibiofilm activity against Staphylococcus aureus MLS16 MTCC 2940 incubated for 24 hrs under static condition by crystal violet staining-based assay; in short: as §4
Micrococcus luteus [17] = assay: Antibiofilm activity against Micrococcus luteus MTCC 2470 incubated for 24 hrs under static condition by crystal violet staining-based assay; in short: as §4
Raoultella planticola [18] = assay: Antibiofilm activity against Klebsiella planticola MTCC 530 incubated for 24 hrs under static condition by crystal violet staining-based assay; in short: as §4
Escherichia coli [19] = assay: Antibiofilm activity against Escherichia coli MTCC 739 incubated for 24 hrs under static condition by crystal violet staining-based assay; in short: as §4
Pseudomonas aeruginosa [20] = assay: Antibiofilm activity against Pseudomonas aeruginosa MTCC 2453 incubated for 24 hrs under static condition by crystal violet staining-based assay; in short: as §4

Q: With `CCCCCCCCC[C@H](O)[C@H](N)CO` as the compound, how does the MBC (Staphylococcus aureus [1]) read?
A: 7.8 µg/mL (≈ 35.9 µM)

Q: What about the MBC (Micrococcus luteus [2]) of the same compound?
A: 7.8 µg/mL (≈ 35.9 µM)

Q: And the MBC (Raoultella planticola [3])?
A: 31.2 µg/mL (≈ 144 µM)

Q: And the MBC (Escherichia coli [4])?
A: 15.6 µg/mL (≈ 71.8 µM)

Q: What about the MBC (Pseudomonas aeruginosa [5]) of the same compound?
A: 15.6 µg/mL (≈ 71.8 µM)

Q: What about the MFC (Candida albicans [6]) of the same compound?
A: 15.6 µg/mL (≈ 71.8 µM)

Q: What about the MFC (Candida albicans [7]) of the same compound?
A: 31.2 µg/mL (≈ 144 µM)

Q: And the MFC (Candida albicans [8])?
A: 15.6 µg/mL (≈ 71.8 µM)

Q: And the MFC (Candida albicans [9])?
A: 15.6 µg/mL (≈ 71.8 µM)

Q: And the MFC (Candida albicans [10])?
A: 31.2 µg/mL (≈ 144 µM)

Q: And the MFC (Candida albicans [11])?
A: 15.6 µg/mL (≈ 71.8 µM)

Q: And the MFC (Candida albicans [12])?
A: 15.6 µg/mL (≈ 71.8 µM)

Q: What about the MFC (Candida albicans [13]) of the same compound?
A: 31.2 µg/mL (≈ 144 µM)

Q: What about the MFC (Candida albicans [14]) of the same compound?
A: 62.5 µg/mL (≈ 288 µM)

Q: What about the MFC (Candida parapsilosis) of the same compound?
A: 62.5 µg/mL (≈ 288 µM)

Q: What about the MFC ([Candida] aaseri) of the same compound?
A: 31.2 µg/mL (≈ 144 µM)

Q: And the MFC (Nakaseomyces glabratus)?
A: 15.6 µg/mL (≈ 71.8 µM)

Q: And the MFC (Pichia kudriavzevii)?
A: 15.6 µg/mL (≈ 71.8 µM)

Q: What about the MFC (Pichia sporocuriosa) of the same compound?
A: 31.2 µg/mL (≈ 144 µM)

Q: And the IC50 (Staphylococcus aureus [15])?
A: 4.5 µg/mL (≈ 20.7 µM)

Q: And the IC50 (Bacillus subtilis)?
A: 2.6 µg/mL (≈ 12 µM)

Q: And the IC50 (Staphylococcus aureus [16])?
A: 2.1 µg/mL (≈ 9.66 µM)

Q: What about the IC50 (Micrococcus luteus [17]) of the same compound?
A: 2.3 µg/mL (≈ 10.6 µM)

Q: What about the IC50 (Raoultella planticola [18]) of the same compound?
A: 9.2 µg/mL (≈ 42.3 µM)

Q: What about the INH (Escherichia coli [19]) of the same compound?
A: 4.6 µg/mL

Q: What about the INH (Pseudomonas aeruginosa [20]) of the same compound?
A: 3.9 µg/mL
